Measured values reported in article PMC9710334 (BMJ Open Gastroenterology, 2022).
Where “and” joins values, the source holds several entries; their conditions need not be identical. Identical values can stand only once. Entries after “also recorded” stand apart in the source; their conditions may differ.

How the values were obtained:
[1] = Plasma pharmacokinetics of OP-724 and C-82 after OP-724 infusion; assay type: in vivo, human; settings: for OP-724 AUC0-24h / OP-724 Cmax / OP-724 Tmax / OP-724 T1/2: plasma
Procedure, shortened: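 A single iv dose of 280 or 380 mg/m2 was infused over 4 hours. Blood was drawn predose, at 30 min and 1, 2 and 4 hours after dosing, then 1, 5 and 20 hours after the infusion ended. Plasma parent and metabolite C-82 were quantified. […] Values are mean±SD.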

[2] = test system: liver fibrosis in patients with advanced PBC; test: Paired liver biopsy histology; assay type: in vivo, human
Procedure, shortened: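 Paired liver biopsies were taken at screening (baseline) and within 2 weeks of the final dose of the 12-cycle iv regimen (280 or 380 mg/m2/4 hours, twice weekly). Sections were stained with Masson's trichrome, H&E and Sirius red. Three independent central pathologists scored the slides blinded, using Knodell and Ishak modified HAI for grade and fibrosis stage. Analysis was descriptive.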

[3] = test system: patients with advanced PBC; test: Liver stiffness; assay type: in vivo, human
Procedure, shortened: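 Patients aged 20–74 years with PBC and Scheuer stage III or higher fibrosis on screening biopsy received iv OP-724 at 280 or 380 mg/m2 over 4 hours, twice weekly for 12 cycles. Liver stiffness was measured by FibroScan, and the Child-Pugh score, MELD score and Enhanced Liver Fibrosis score were determined. Prespecified change was from baseline to 12 weeks. Analysis was descriptive, mean±SD, with no statistical testing.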

[4] = test system: patients with advanced PBC; test: Serum liver function parameters during OP-724 administration; assay type: in vivo, human
[5] = test system: patients with liver cirrhosis induced by hepatitis B or C virus; settings: cited from earlier work
liver fibrosis models = settings: cited from earlier work
[6] = test system: cholestatic liver fibrosis models; settings: cited from earlier work
[7] = test system: P300/β-catenin signalling; settings: ref 20 23; cited from earlier work
CBP/β-catenin = settings: cited from earlier work
[8] = OP-724 280 mg/m^2/4 hours, Max, N=6
[9] = OP-724 280 mg/m^2/4 hours, Median, N=6
[10] = OP-724 280 mg/m^2/4 hours, Min, N=6
[11] = single OP-724 iv infusion 280 mg/m^2/4 hours, Mean, N=6
[12] = single OP-724 iv infusion 380 mg/m^2/4 hours, Mean, N=1
[13] = patient P101-01, 12 weeks, baseline 6
[14] = patient P101-02, 12 weeks, baseline 2
[15] = patient P101-02, 12 weeks, baseline 6
[16] = patient P101-04, 12 weeks, baseline 1
[17] = patient P101-07, 12 weeks, baseline 2
[18] = patient P101-07, 12 weeks, baseline 3
[19] = patient P101-08, 12 weeks, baseline 3
[20] = before and after administration
[21] = patient P101-07, 12 weeks, baseline 5
[22] = patient P101-08, 12 weeks, baseline 6

C[C@H]1[C@H]2N(C(=O)CN(C)N2C(=O)NCc2ccccc2)[C@@H](Cc2ccc(OP(=O)(O)O)cc2)C(=O)N1Cc1cccc2cccnc12 [OP-724]
OP-724 AUC0-24h [1, 8]: 9210 ng･h/mL
OP-724 Cmax [1, 8]: 2460 ng/mL
OP-724 Tmax [1, 8]: 4 h
OP-724 AUC0-24h [1, 9]: 6340 ng･h/mL
OP-724 Cmax [1, 9]: 2000 ng/mL
OP-724 Tmax [1, 9]: 2 h
OP-724 AUC0-24h [1, 10]: 3880 ng･h/mL
OP-724 Cmax [1, 10]: 1080 ng/mL
OP-724 Tmax [1, 10]: 0.5 h
OP-724 T1/2 ([1]; single OP-724 iv infusion 280 mg/m^2/4 hours, Mean, N=4): 0.438 h
OP-724 AUC0-24h [1, 11]: 6420±1910 ng･h/mL and 6420 ng･h/mL
OP-724 Cmax [1, 11]: 1850 ng/mL
OP-724 Tmax [1, 11]: 1.9 h
OP-724 AUC0-24h [1, 12]: 10200 ng·h/mL
OP-724 Cmax [1, 12]: 3980 ng/mL
OP-724 T1/2 [1, 12]: 0.497 h
OP-724 Tmax [1, 12]: 1 h
time after initiating administration at which plasma OP-724 reached Cmax ([1]; single dose, all patients): 0.5 to 4 h
patients with a decrease in the fibrosis stage by 1 or more ([2]; paired biopsies, baseline vs 12 weeks, 2/5 patients): 40%
patients with a decrease (improvement) in the mHAI score ([2]; paired biopsies, baseline vs 12 weeks, 3/5 patients): 60%
patients with a decrease in the CPA ([2]; paired biopsies, baseline vs 12 weeks, three of five patients): 60%
Modified HAI score: Confluent necrosis ([2]; patient P101-01, 12 weeks, baseline 0): 0
Modified HAI score: Lobular inflammation ([2]; patient P101-01, 12 weeks, baseline 1): 1
Modified HAI score: Interface hepatitis ([2]; patient P101-01, 12 weeks, baseline 2): 2
Modified HAI score: Portal inflammation ([2]; patient P101-01, 12 weeks, baseline 3): 3
Modified HAI score: Stage ([2]; patient P101-01, 12 weeks, baseline 4): 3
Modified HAI score: HAI score [2, 13]: 6
Collagen proportional area, Sirius red positive area ([2]; patient P101-01, 12 weeks, baseline 7.8010627): 2.739%
Modified HAI score: Confluent necrosis ([2]; patient P101-02, 12 weeks, baseline 0): 0
Modified HAI score: Interface hepatitis [2, 14]: 1
Modified HAI score: Lobular inflammation [2, 14]: 1
Modified HAI score: Portal inflammation [2, 14]: 1
Collagen proportional area, Sirius red positive area ([2]; patient P101-02, 12 weeks, baseline 4.9477138): 3.714%
Modified HAI score: Stage ([2]; patient P101-02, 12 weeks, baseline 5): 5
Modified HAI score: HAI score [2, 15]: 3
Modified HAI score: Confluent necrosis ([2]; patient P101-04, 12 weeks, baseline 0): 1
Modified HAI score: Lobular inflammation [2, 16]: 2
Modified HAI score: Portal inflammation [2, 16]: 3
Modified HAI score: Interface hepatitis ([2]; patient P101-04, 12 weeks, baseline 2): 3
Modified HAI score: Stage ([2]; patient P101-04, 12 weeks, baseline 3): 5
Modified HAI score: HAI score ([2]; patient P101-04, 12 weeks, baseline 4): 9
Collagen proportional area, Sirius red positive area ([2]; patient P101-04, 12 weeks, baseline 6.8891091): 7.584%
Modified HAI score: Confluent necrosis [2, 17]: 0
Modified HAI score: Interface hepatitis [2, 17]: 2
Modified HAI score: Lobular inflammation [2, 18]: 2
Modified HAI score: Portal inflammation [2, 18]: 2
Modified HAI score: Stage [2, 18]: 3
Collagen proportional area, Sirius red positive area ([2]; patient P101-07, 12 weeks, baseline 3.8731926): 3.646%
Modified HAI score: HAI score ([2]; patient P101-07, 12 weeks, baseline 10): 6
Modified HAI score: Confluent necrosis [2, 19]: 0
Modified HAI score: Lobular inflammation [2, 19]: 3
Modified HAI score: Portal inflammation [2, 19]: 2
Modified HAI score: Interface hepatitis ([2]; patient P101-08, 12 weeks, baseline 4): 1
Modified HAI score: Stage ([2]; patient P101-08, 12 weeks, baseline 5): 2
Collagen proportional area, Sirius red positive area ([2]; patient P101-08, 12 weeks, baseline 7.7587483): 3.484%
Modified HAI score: HAI score ([2]; patient P101-08, 12 weeks, baseline 13): 6
septal thickness in liver parenchyma, Masson's trichrome staining ([2]; patients P101-01 and P101-08, after OP-724 administration): reduction in septal thickness
change in mean CP score ([3]; 12 weeks after administration): no changes
change in mean MELD score ([3]; 12 weeks after administration): no changes
change in Enhanced Liver Fibrosis score [3, 20]: no significant change
change in liver stiffness by FibroScan [3, 20]: no significant change
ELF score ([3]; patient P101-01, 12 weeks, baseline 1.2): 0.9
Child-Pugh score [3, 13]: 7
FibroScan ([3]; patient P101-01, 12 weeks, baseline 9.1): 8.9 kPa
MELD score ([3]; patient P101-01, 12 weeks, baseline 15): 15
ELF score ([3]; patient P101-02, 12 weeks, baseline 0.78): 0.24
MELD score [3, 14]: 2
Child-Pugh score [3, 15]: 6
FibroScan ([3]; patient P101-02, 12 weeks, baseline 40.3): 33.8 kPa
ELF score ([3]; patient P101-04, 12 weeks, baseline 2.46): 3.16
MELD score ([3]; patient P101-04, 12 weeks, baseline 6): 8
Child-Pugh score ([3]; patient P101-04, 12 weeks, baseline 7): 7
FibroScan ([3]; patient P101-04, 12 weeks, baseline 26.3): 23.6 kPa
Child-Pugh score [3, 21]: 5
MELD score [3, 21]: 5
FibroScan ([3]; patient P101-07, 12 weeks, baseline 11.6): 9.2 kPa
ELF score ([3]; patient P101-07, 12 weeks, baseline −0.1): −0.07
ELF score ([3]; patient P101-08, 12 weeks, baseline 0.96): 1.48
Child-Pugh score [3, 22]: 6
MELD score [3, 22]: 6
FibroScan ([3]; patient P101-08, 12 weeks, baseline 22.3): 36.3 kPa
serum ALP and GGT levels ([4]; 5, 9, 12 and 16 weeks vs baseline): did not show a tendency to decrease
patients whose abnormally high baseline total bile acid values decreased ([4]; 12 weeks, of five patients with baseline and 12-week data): four
serum total bile acid level ([4]; during OP-724 administration, no significant difference): downward trend; also recorded: tendency to decrease
increase in the albumin level ([4]; this study): this tendency was not observed
liver dysfunction reported as SAE ([5]; one patient at level 3 (380 mg/m^2/4 hours), PRI-724-2101 study ref 25): severe liver dysfunction
harmful effects in humans ([5]; phase 1 or 1/2a clinical trials ref 24 25): does not have harmful effects in humans
albumin level ([5]; previous clinical trials ref 24 25): increase in the albumin level
antifibrotic effect (liver fibrosis models): exerts antifibrotic effects
antifibrotic effect [6]: exerts an antifibrotic effect
inhibition of P300/β-catenin signalling [7]: does not inhibit
inhibition of the interaction between CBP and β-catenin (CBP/β-catenin): selectively inhibits
